Laboratory results: ChEMBL document CHEMBL4689842, “EUbOPEN Chemogenomics Library wave 1” (2021)
“And” between values parts separate entries of the source, which are not always exact repeats. Equal entries are not always repeated.

Test system: U2OS
Experiment: Multiplex assay against U2OS
Assay type: toxicity, cell-based
Settings: human
In short: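 Cells stained live at seeding with Hoechst33342, BioTracker Green Microtubule Cytoskeleton Dye, MitoTracker Red and Annexin V Alexa Fluor 680 were imaged on a CQ1 microscope at 37°C and 5% CO2 after compound addition. Their classification by CellPathfinder machine-learning gating ran from Hoechst high-intensity objects versus normal cells, to healthy, pyknosed or fragmented nuclei among normal cells, to mitotic or apoptotic among pyknosed cells. Tubulin, mitochondrial-mass and membrane-permeability phenotypes are per cents of healthy-nucleus cells.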

[1] = 12 h, 1 µM, compound concentration 1 uM, replicate 1
[2] = 12 h, 1 µM, compound concentration 1 uM, replicate 2
[3] = 12 h, 10 µM, compound concentration 10 uM, replicate 1
[4] = 12 h, 10 µM, compound concentration 10 uM, replicate 2
[5] = 24 h, 1 µM, compound concentration 1 uM, replicate 1
[6] = 24 h, 1 µM, compound concentration 1 uM, replicate 2
[7] = 24 h, 10 µM, compound concentration 10 uM, replicate 1
[8] = 24 h, 10 µM, compound concentration 10 uM, replicate 2
[9] = 48 h, 10 µM, compound concentration 10 uM, replicate 1
[10] = 48 h, 10 µM, compound concentration 10 uM, replicate 2
[11] = 48 h, 1 µM, compound concentration 1 uM, replicate 1
[12] = 48 h, 1 µM, compound concentration 1 uM, replicate 2

CCOC(=O)Nc1cc(-c2ccc(C)c(NS(C)(=O)=O)c2)nn2c(C)nnc12
Population Apoptotic (%) [1]: 83%
Population Fragmented Nuclei (%) [1]: 7%
Population Healthy Nuclei (%) [1]: 89%
Population Hoechst High Intensity Objects (%) [1]: 2%
Population Membrane Permeable-Phenotype (%) [1]: 9%
Population Mitochondria Different-Phenotype (%) [1]: 27%
Population Mitotic Cells (%) [1]: 16%
Population Normal (%) [1]: 97%
Population Pyknosed Nuclei (%) [1]: 3%
Population Tubulin-Different-Phenotype (%) [1]: 26%
Total Cell Count [1]: 184
Population Apoptotic (%) [2]: 100%
Population Fragmented Nuclei (%) [2]: 11%
Population Healthy Nuclei (%) [2]: 88%
Population Hoechst High Intensity Objects (%) [2]: 11%
Population Membrane Permeable-Phenotype (%) [2]: 7%
Population Mitochondria Different-Phenotype (%) [2]: 31%
Population Mitotic Cells (%) [2]: 0%
Population Normal (%) [2]: 88%
Population Pyknosed Nuclei (%) [2]: 0%
Population Tubulin-Different-Phenotype (%) [2]: 47%
Total Cell Count [2]: 152
Population Apoptotic (%) [3]: 36% and 50%
Population Fragmented Nuclei (%) [3]: 7% and 3%
Population Healthy Nuclei (%) [3]: 85% and 87%
Population Hoechst High Intensity Objects (%) [3]: 4% and 3%
Population Membrane Permeable-Phenotype (%) [3]: 2% and 7%
Population Mitotic Cells (%) [3]: 63% and 50%
Population Normal (%) [3]: 95% and 96%
Population Pyknosed Nuclei (%) [3]: 7% and 8%
Total Cell Count [3]: 284 and 216
Population Fragmented Nuclei (%) [4]: 8% and 6%
Population Healthy Nuclei (%) [4]: 86% and 89%
Population Hoechst High Intensity Objects (%) [4]: 2% and 10%
Population Membrane Permeable-Phenotype (%) [4]: 0% and 6%
Population Mitochondria Different-Phenotype (%) [4]: 11% and 29%
Population Mitotic Cells (%) [4]: 60% and 100%
Population Normal (%) [4]: 97% and 89%
Population Pyknosed Nuclei (%) [4]: 5% and 3%
Population Tubulin-Different-Phenotype (%) [4]: 89% and 30%
Total Cell Count [4]: 101 and 206
Population Apoptotic (%) [5]: 22%
Population Fragmented Nuclei (%) [5]: 7%
Population Healthy Nuclei (%) [5]: 88%
Population Hoechst High Intensity Objects (%) [5]: 2%
Population Mitochondria Different-Phenotype (%) [5]: 32%
Population Mitotic Cells (%) [5]: 77%
Population Normal (%) [5]: 97%
Population Pyknosed Nuclei (%) [5]: 3%
Population Tubulin-Different-Phenotype (%) [5]: 32%
Total Cell Count [5]: 257
Population Apoptotic (%) [6]: 20%
Population Fragmented Nuclei (%) [6]: 9%
Population Healthy Nuclei (%) [6]: 84%
Population Hoechst High Intensity Objects (%) [6]: 7%
Population Membrane Permeable-Phenotype (%) [6]: 4%
Population Mitochondria Different-Phenotype (%) [6]: 34%
Population Mitotic Cells (%) [6]: 80%
Population Normal (%) [6]: 92%
Population Pyknosed Nuclei (%) [6]: 5%
Population Tubulin-Different-Phenotype (%) [6]: 59%
Total Cell Count [6]: 195
Population Fragmented Nuclei (%) [7]: 5%
Population Healthy Nuclei (%) [7]: 87% and 93%
Population Hoechst High Intensity Objects (%) [7]: 3% and 1%
Population Membrane Permeable-Phenotype (%) [7]: 1% and 4%
Population Mitochondria Different-Phenotype (%) [7]: 11% and 18%
Population Mitotic Cells (%) [7]: 88% and 33%
Population Normal (%) [7]: 96% and 98%
Population Pyknosed Nuclei (%) [7]: 7% and 3%
Total Cell Count [7]: 378 and 305
Population Apoptotic (%) [8]: 28% and 53%
Population Fragmented Nuclei (%) [8]: 3% and 7%
Population Healthy Nuclei (%) [8]: 90% and 86%
Population Hoechst High Intensity Objects (%) [8]: 2% and 9%
Population Membrane Permeable-Phenotype (%) [8]: 0% and 5%
Population Mitochondria Different-Phenotype (%) [8]: 16% and 30%
Population Mitotic Cells (%) [8]: 71% and 46%
Population Normal (%) [8]: 97% and 90%
Population Pyknosed Nuclei (%) [8]: 5% and 6%
Population Tubulin-Different-Phenotype (%) [8]: 96% and 35%
Total Cell Count [8]: 137 and 273
Population Apoptotic (%) [9]: 36%
Population Fragmented Nuclei (%) [9]: 5%
Population Healthy Nuclei (%) [9]: 91%
Population Hoechst High Intensity Objects (%) [9]: 1%
Population Mitochondria Different-Phenotype (%) [9]: 10%
Population Mitotic Cells (%) [9]: 63%
Population Normal (%) [9]: 98%
Population Pyknosed Nuclei (%) [9]: 3%
Population Tubulin-Different-Phenotype (%) [9]: 98%
Total Cell Count [9]: 662
Population Apoptotic (%) [10]: 17%
Population Fragmented Nuclei (%) [10]: 2%
Population Healthy Nuclei (%) [10]: 90%
Population Hoechst High Intensity Objects (%) [10]: 2%
Population Membrane Permeable-Phenotype (%) [10]: 0%
Population Mitochondria Different-Phenotype (%) [10]: 12%
Population Mitotic Cells (%) [10]: 82%
Population Normal (%) [10]: 97%
Population Pyknosed Nuclei (%) [10]: 6%
Population Tubulin-Different-Phenotype (%) [10]: 91%
Total Cell Count [10]: 261

CC1=C(C(=O)Nc2cc3cn[nH]c3cc2F)C(c2ccc(C(F)(F)F)cc2)CC(=O)N1 (stereo unspecified)
Population Apoptotic (%) [1]: 46%
Population Fragmented Nuclei (%) [1]: 9%
Population Healthy Nuclei (%) [1]: 78%
Population Hoechst High Intensity Objects (%) [1]: 4%
Population Membrane Permeable-Phenotype (%) [1]: 6%
Population Mitochondria Different-Phenotype (%) [1]: 5%
Population Mitotic Cells (%) [1]: 53%
Population Normal (%) [1]: 95%
Population Pyknosed Nuclei (%) [1]: 12%
Population Tubulin-Different-Phenotype (%) [1]: 10%
Total Cell Count [1]: 190
Population Apoptotic (%) [2]: 50%
Population Fragmented Nuclei (%) [2]: 2%
Population Healthy Nuclei (%) [2]: 93%
Population Hoechst High Intensity Objects (%) [2]: 10%
Population Membrane Permeable-Phenotype (%) [2]: 4%
Population Mitochondria Different-Phenotype (%) [2]: 9%
Population Mitotic Cells (%) [2]: 50%
Population Normal (%) [2]: 89%
Population Pyknosed Nuclei (%) [2]: 4%
Population Tubulin-Different-Phenotype (%) [2]: 14%
Total Cell Count [2]: 76
Population Apoptotic (%) [3]: 40%
Population Fragmented Nuclei (%) [3]: 7%
Population Healthy Nuclei (%) [3]: 77%
Population Hoechst High Intensity Objects (%) [3]: 8%
Population Membrane Permeable-Phenotype (%) [3]: 3%
Population Mitochondria Different-Phenotype (%) [3]: 9%
Population Mitotic Cells (%) [3]: 60%
Population Normal (%) [3]: 91%
Population Pyknosed Nuclei (%) [3]: 14%
Population Tubulin-Different-Phenotype (%) [3]: 4%
Total Cell Count [3]: 223
Population Apoptotic (%) [4]: 50%
Population Fragmented Nuclei (%) [4]: 21%
Population Healthy Nuclei (%) [4]: 70%
Population Hoechst High Intensity Objects (%) [4]: 9%
Population Membrane Permeable-Phenotype (%) [4]: 5%
Population Mitochondria Different-Phenotype (%) [4]: 12%
Population Mitotic Cells (%) [4]: 50%
Population Normal (%) [4]: 90%
Population Pyknosed Nuclei (%) [4]: 7%
Population Tubulin-Different-Phenotype (%) [4]: 25%
Total Cell Count [4]: 97
Population Apoptotic (%) [5]: 56%
Population Fragmented Nuclei (%) [5]: 8%
Population Healthy Nuclei (%) [5]: 82%
Population Hoechst High Intensity Objects (%) [5]: 2%
Population Membrane Permeable-Phenotype (%) [5]: 6%
Population Mitochondria Different-Phenotype (%) [5]: 9%
Population Mitotic Cells (%) [5]: 43%
Population Normal (%) [5]: 97%
Population Pyknosed Nuclei (%) [5]: 8%
Population Tubulin-Different-Phenotype (%) [5]: 9%
Total Cell Count [5]: 176
Population Apoptotic (%) [6]: 42%
Population Fragmented Nuclei (%) [6]: 7%
Population Healthy Nuclei (%) [6]: 86%
Population Hoechst High Intensity Objects (%) [6]: 4%
Population Membrane Permeable-Phenotype (%) [6]: 10%
Population Mitochondria Different-Phenotype (%) [6]: 13%
Population Mitotic Cells (%) [6]: 57%
Population Normal (%) [6]: 95%
Population Pyknosed Nuclei (%) [6]: 6%
Population Tubulin-Different-Phenotype (%) [6]: 16%
Total Cell Count [6]: 93
Population Apoptotic (%) [7]: 66%
Population Fragmented Nuclei (%) [7]: 6%
Population Healthy Nuclei (%) [7]: 86%
Population Membrane Permeable-Phenotype (%) [7]: 1%
Population Mitochondria Different-Phenotype (%) [7]: 6%
Population Mitotic Cells (%) [7]: 33%
Population Pyknosed Nuclei (%) [7]: 7%
Population Tubulin-Different-Phenotype (%) [7]: 4%
Total Cell Count [7]: 277
Population Apoptotic (%) [8]: 75%
Population Fragmented Nuclei (%) [8]: 23%
Population Healthy Nuclei (%) [8]: 68%
Population Hoechst High Intensity Objects (%) [8]: 6%
Population Membrane Permeable-Phenotype (%) [8]: 4%
Population Mitochondria Different-Phenotype (%) [8]: 14%
Population Mitotic Cells (%) [8]: 25%
Population Normal (%) [8]: 93%
Population Pyknosed Nuclei (%) [8]: 8%
Population Tubulin-Different-Phenotype (%) [8]: 29%
Total Cell Count [8]: 119
Population Apoptotic (%) [11]: 34%
Population Fragmented Nuclei (%) [11]: 7%
Population Healthy Nuclei (%) [11]: 85%
Population Hoechst High Intensity Objects (%) [11]: 2%
Population Membrane Permeable-Phenotype (%) [11]: 3%
Population Mitochondria Different-Phenotype (%) [11]: 12%
Population Mitotic Cells (%) [11]: 65%
Population Normal (%) [11]: 97%
Population Pyknosed Nuclei (%) [11]: 7%
Population Tubulin-Different-Phenotype (%) [11]: 11%
Total Cell Count [11]: 181
Population Apoptotic (%) [12]: 75%
Population Fragmented Nuclei (%) [12]: 6%
Population Healthy Nuclei (%) [12]: 90%
Population Hoechst High Intensity Objects (%) [12]: 4%
Population Membrane Permeable-Phenotype (%) [12]: 6%
Population Mitochondria Different-Phenotype (%) [12]: 18%
Population Mitotic Cells (%) [12]: 25%
Population Normal (%) [12]: 95%
Population Pyknosed Nuclei (%) [12]: 2%
Population Tubulin-Different-Phenotype (%) [12]: 12%
Total Cell Count [12]: 77
Population Fragmented Nuclei (%) [9]: 7%
Population Healthy Nuclei (%) [9]: 77%
Population Hoechst High Intensity Objects (%) [9]: 2%
Population Membrane Permeable-Phenotype (%) [9]: 3%
Population Mitochondria Different-Phenotype (%) [9]: 12%
Population Normal (%) [9]: 97%
Population Pyknosed Nuclei (%) [9]: 15%
Population Tubulin-Different-Phenotype (%) [9]: 3%
Total Cell Count [9]: 438
Population Apoptotic (%) [10]: 50%
Population Fragmented Nuclei (%) [10]: 15%
Population Healthy Nuclei (%) [10]: 76%
Population Hoechst High Intensity Objects (%) [10]: 3%
Population Membrane Permeable-Phenotype (%) [10]: 8%
Population Mitochondria Different-Phenotype (%) [10]: 28%
Population Mitotic Cells (%) [10]: 50%
Population Normal (%) [10]: 96%
Population Pyknosed Nuclei (%) [10]: 8%
Population Tubulin-Different-Phenotype (%) [10]: 32%
Total Cell Count [10]: 170
